Only some compounds are listed: those with a hit (about 3.5% of all), similar ones and a draw of the others.
MrgX1 allo act – positive allosteric modulators of MrgX1, primary screen, HEK293 cells, Fluo-4 calcium flux; FDSS; hits give high values; AID 588675, 2011; hit rate 0.63% among 310,000; B-score at 10 µM; Mas-related G-protein coupled receptor member X1 (Homo sapiens), Q96LB2;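 active = plate-corrected calcium response at least 3 library SD above typical, normal starting fluorescence, not activating the receptor alone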;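 note: compound read alongside a low EC10 to EC30 dose of BAM8-22 agonist; peak minus trough fluorescence over baseline measured at the second addition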
Target sequence (Q96LB2 whole entry, looked up): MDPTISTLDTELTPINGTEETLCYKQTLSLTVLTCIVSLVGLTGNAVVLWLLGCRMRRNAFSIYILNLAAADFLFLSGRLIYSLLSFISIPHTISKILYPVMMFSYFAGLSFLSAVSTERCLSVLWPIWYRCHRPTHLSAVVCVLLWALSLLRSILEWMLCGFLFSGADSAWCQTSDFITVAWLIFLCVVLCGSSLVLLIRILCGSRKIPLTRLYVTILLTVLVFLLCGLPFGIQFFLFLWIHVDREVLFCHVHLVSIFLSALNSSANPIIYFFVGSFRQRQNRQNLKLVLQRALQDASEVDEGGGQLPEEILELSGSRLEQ
RGS4 act – RGS4 potentiators or activators, primary screen, cell-based, HEK293 M3R inducible RGS4, calcium flux; carbachol calcium flux Fluo4; hits give low values; B-score at 10 µM; hit rate 0.92% among 310,000;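 active = B-score of the integrated calcium signal more than 4 SD below the library mean, with starting fluorescence not abnormally high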;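 note: negative B-score means reduced calcium response which marks RGS4 activation or potentiation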
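Reagent: ECmax carbachol challenge; Test system: M3R-expressing HEK293 line, RGS4 induced by doxycycline; Schedule: overnight RGS4 induction, 30 min dye load 37 °C, 20 min compound RT; Detection: calcium dye Fluo4 fluorescence; Read-out: Agonist-evoked peak-minus-minimum fluorescence over baseline, integrated ratio, B score.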
MrgX1 antagonist – antagonists of human MrgX1 receptor, primary screen, HEK293 cells, Fluo-4 calcium flux; hit rate 1.3% among 310,000; Mas-related G-protein coupled receptor member X1 (Homo sapiens), Q96LB2; BAM8-22 antagonism; hits give low values; B-score at 10 µM;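 active = calcium-response B-score plate-corrected more than 3 library SD below zero, starting fluorescence within 5 deviations, no agonist response on first addition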;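 note: peak minus trough fluorescence over baseline after final BAM8-22 challenge near maximal dose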
RGS4 inh – RGS4 inhibitors, primary screen, cell-based, HEK293 M3R inducible RGS4, calcium flux. Regulator of G-protein signaling 4 (Homo sapiens), P49798. Fluo-4 calcium flux; hits give high values; triggered by carbachol at its EC20. B-score at 10 µM. hit rate 0.45% among 310,000. AID 463165, 2010;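 active = B-score, a plate-corrected calcium signal, over three deviations above library mean, with baseline fluorescence within five deviations of library mean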;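 note: RGS4 expression induced by doxycycline in cells with stable M3 receptor; B-score is computed from the integrated fluorescence ratio over baseline after carbachol; higher B-score means a larger calcium signal and so more RGS4 inhibition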
Target sequence (P49798 whole entry, looked up): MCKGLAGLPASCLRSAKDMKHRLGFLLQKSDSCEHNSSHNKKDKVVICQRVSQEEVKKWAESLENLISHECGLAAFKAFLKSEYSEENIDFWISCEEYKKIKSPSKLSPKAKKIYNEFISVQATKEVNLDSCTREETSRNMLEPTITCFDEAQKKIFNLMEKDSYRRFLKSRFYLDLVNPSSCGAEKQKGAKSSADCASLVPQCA
MrgX1 ag – agonists of human MrgX1 receptor, primary screen, HEK293 cells, Fluo-4 calcium flux. hit rate 0.44% among 310,000. B-score at 10 µM. Fluo-4 calcium fluorescence, agonist mode; hits give high values. Mas-related G-protein coupled receptor member X1 (Homo sapiens), Q96LB2;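 active = calcium response B-score plate-corrected fluorescence ratio at least 3 library SD, with starting fluorescence B-score inside 5 SD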
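Test system: Stable human MrgX1 HEK293 cell line | Schedule: Overnight plating before 1 h dye loading | Read-out basis: Baseline-normalised fluorescence change ratio, B-scored | Detection: Kinetic calcium dye fluorescence, Fluo-4 NW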
* marks the source's active call; other numbers are inactive results; i = inactive; nt = not tested or not shown.

SMILES	MrgX1 allo act	RGS4 act	MrgX1 antagonist	RGS4 inh	MrgX1 ag
CC(=O)c1ccc(OCCCN2CCCCC2)cc1	i	i	i	i	i
Cc1ccc(C2NC(=O)NC(O)(C(F)(F)F)C2C(=O)c2ccccc2)o1 (configuration not stated)	i	i	i	i	i
COc1ccc(NC(=O)/C(C#N)=C\c2ccc(N3CCOCC3)o2)cc1	i	-8.57*	i	i	i
CCCCCCCCCC(=O)N/N=C(\C)c1cccnc1	i	i	i	i	i
OC1(c2cccs2)CN(c2ccc(Cl)cc2)C2=[N+]1CCCC2 (configuration not stated)	i	-9.11*	i	i	i
CS(=O)(=O)N(CC(=O)NCc1cccnc1)C1CCCCC1	i	i	i	i	i
CCOC(=O)c1cc2c(ccn2C)n1CC(=O)N(Cc1ccccc1)c1ccc(F)cc1	i	i	i	i	i
CCOCCOC(=O)C(C)Oc1ccc(Oc2nc(Cl)ccc2Cl)cc1 (configuration not stated)	i	i	-8.48*	i	i
CCN1/C(=C/c2cccc[n+]2C)Sc2ccc(OC)cc21	i	-7.52*	-6.05*	i	i
COc1ccccc1OCC(=O)Nc1c2c(nn1-c1ccc(C)cc1)CS(=O)(=O)C2	i	i	i	i	i
CC(Oc1ccc(Cl)cc1Cl)c1nc(-c2ccc(NC(=O)c3ccncc3)cc2)no1 (configuration not stated)	i	i	-5.25*	i	i
C/C(=C/CCC(C)[C@H]1CC[C@@]2(C)C3=C(CC[C@]12C)[C@@]1(C)CCC(=O)C(C)(C)[C@@H]1CC3)C(=O)O (some centres not stated)	i	-11.5*	i	i	i
C/C(=N\NC(=O)c1cc(-c2cccnc2)nc2ccccc12)c1ccc(O)cc1O	i	i	i	i	i
CCN1C(=O)CC2(C[N+]3(C)CCC2CC3)C1=O (configuration not stated)	i	-7.16*	i	i	i
COc1cccc(CNS(=O)(=O)c2cccc(S(=O)(=O)N3CCOCC3)c2)c1	i	i	i	i	i
CCOC(=O)CCc1c(C)c2ccc(OCC)c(C)c2oc1=O	i	i	i	i	i
CCN(C(=O)COC(=O)CSc1ccc(C)c(C)c1)C1CCS(=O)(=O)C1 (configuration not stated)	i	i	i	i	i
N#Cc1cc(N)ccc1Sc1ccc(Cl)cc1	i	-6.97*	i	i	i
CC(C)(C)c1ccc(C(=O)NC(=S)Nc2sc3c(c2C#N)CCC3)cc1	i	i	i	i	i
COc1ccc2c(c1)N(C)/C(=C/c1cccc[n+]1C)S2	i	-9.42*	-5.76*	i	i
CCCCCC(=O)N1CC2(CC(c3cccc(NC(=O)[C@@H]4CCC(=O)N4)c3)=NO2)C[C@@H]1C(N)=O (some centres not stated)	i	i	i	i	i
c1ccc(-c2ccc(CN3CCN(c4ncccn4)CC3)cc2)cc1	i	-6.99*	i	i	i
O=C(O)c1ccccc1C(=O)c1ccc(Sc2ccc(Cl)cc2)c([N+](=O)[O-])c1	i	i	i	i	38*
O=C1NC(=O)/C(=C/c2ccc(-c3cccc([N+](=O)[O-])c3)o2)S1	i	i	i	i	i
COc1ccc(CCNC(=O)C2CCCN(C(=O)c3ccc(Cl)cc3)C2)cc1 (configuration not stated)	i	i	i	i	i
SMILES	MrgX1 allo act	RGS4 act	MrgX1 antagonist	RGS4 inh	MrgX1 ag
COc1ccc(NC(=O)NNC(=O)c2ccc(-c3ccccc3)cc2)cc1	i	i	i	i	i
CCN(CC)CCNC(=O)c1ccc(NC(=O)/C=C/c2ccc3ccccc3n2)cc1	i	i	-8.54*	i	i
CC(C)COc1cccc(-c2cc(C(=O)N/N=C/c3ccncc3)c3ccccc3n2)c1	i	-7.42*	i	i	i
O=C(O)c1ccc(/C=C2/SC(=S)N(Cc3ccccc3)C2=O)cc1	i	i	i	i	i
CC1CCN(c2nc(CN3CCCCC3)nc3scc(-c4ccccc4)c23)CC1	i	-7.36*	i	i	i
CCOc1cc(/C=N/Nc2nc(-c3cccc(S(=O)(=O)N4CCCC4)c3)cs2)ccc1O	i	-8.85*	i	i	i
CC12CC(c3ccccc3O1)N(C(=O)c1ccco1)C(=O)N2c1ccccc1 (configuration not stated)	i	i	i	i	i
C=CCn1c(=O)c(C(=O)NCc2ccccc2)c(O)c2ccccc21	i	-7.08*	i	i	i
O=S(=O)(NCCc1csc(-c2cccnc2)n1)c1cccs1	i	i	i	i	i
CCOC(=O)c1cnc(SCc2ccc(C)cc2)nc1N	i	i	i	i	i
CCc1ccc2c(c1)c(N=NC1=NC(=O)CS1)c(O)n2CC	i	i	i	4.98*	i
c1cc2c3c(cccc3c1)NC1(CCC3(CC1)Nc1cccc4cccc(c14)N3)N2	7.03*	-8.22*	i	i	i
Cc1ccc(O)c(N=Cc2cc(Cc3ccccc3)cc([N+](=O)[O-])c2O)c1	nt	-7.2*	nt	i	nt
CC(C)COc1ccc(C(=O)Nc2ccc([N+](=O)[O-])cc2)cc1	i	i	i	i	i
C=CCOCCN(CCOCC=C)C1=NS(=O)(=O)c2ccccc21	i	i	i	i	i
O=C(C[n+]1cc(Br)cc2ccccc21)c1ccc(Cl)cc1	7.36*	i	i	i	i
CCOC(=O)Cc1csc(NC(=O)c2ccc(Br)s2)n1	i	i	i	i	30.8*
O=C1c2ccccc2NC(c2ccc(Cl)cc2Cl)N1O (configuration not stated)	i	i	i	i	i
CCn1c(=O)c2sccc2n(Cc2cccc(C)c2)c1=O	i	i	i	i	i
O=C(O)CCCC(=O)NNC(=O)c1cccc(Br)c1	i	i	i	i	i
O=C(OCC(=O)N(CCc1ccccc1)Cc1ccccc1)c1ccccc1NCCO	i	-8.41*	i	i	i
Cc1cccc(N=C2C(=O)Nc3c(Cl)cccc32)c1	i	i	i	i	27.7*
COC(=O)[C@@]1(Cc2ccc(F)cc2)[C@H]2c3cc(C(=O)N(C)C)n(CCc4ccc(OC)c(Br)c4)c3C[C@H]2CN1C(=O)c1ccccc1	i	-7.21*	i	i	i

Screens deposited in PubChem by Johns Hopkins Ion Channel Center.
